Converted amounts (≈) assume the structure as drawn.

Holding throughout (type): functional
In experiment [1] the test system is Aphis craccivora. Put plainly: Insecticidal activity against Aphis craccivora assessed as mortality at 500 mg/L.
In experiment [2] the test system is Aphis craccivora. Nature of the experiment: Insecticidal activity against Aphis craccivora.
The subject of experiment [3] is Nilaparvata lugens. Nature of the experiment: Insecticidal activity against imidacloprid-sensitive Nilaparvata lugens. An outline of the steps: (§1)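 Nilaparvata lugens (brown planthopper), sensitive and imidacloprid-resistant strains tested separately, using a protocol similar to the pea aphid bioassay. Activity expressed as LC50 (mg/L).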
The test system of experiment [4] is Nilaparvata lugens. Nature of the experiment: Insecticidal activity against imidacloprid-resistant Nilaparvata lugens. An outline of the steps:
as §1

For the compound `CCOC1CC(C(C)C)C([N+](=O)[O-])=C2N(Cc3ccc(Cl)nc3)CCN21` (stereo unspecified), the Activity with Aphis craccivora [1] was determined as 72%.
Same read-out and setting: next, `CCC(C)OC1CC(C)C([N+](=O)[O-])=C2N(Cc3ccc(Cl)nc3)CCN21` (stereo unspecified): 0%; `CCCC1CC(OC(C)C)N2CCN(Cc3ccc(Cl)nc3)C2=C1[N+](=O)[O-]` (stereo unspecified): 79%; `COC1C(C)CC([N+](=O)[O-])=C2N(Cc3ccc(Cl)nc3)CCN21` (stereo unspecified): 73%.
Same read-out and setting: next, `CC1C([N+](=O)[O-])=C2N(Cc3ccc(Cl)nc3)CCN2C(O)C1C` (stereo unspecified): 50%; `O=[N+]([O-])C1=C2N(Cc3ccc(Cl)nc3)CCN2C(O)C2CCCCC12` (stereo unspecified): 0%.
Broadly, the LC50 is the concentration lethal to half of the exposed cells or organisms. The low end stands for a more lethal substance, the high end for a less lethal substance. For the compound `CCCOC1CC(CC)C([N+](=O)[O-])=C2N(Cc3ccc(Cl)nc3)CCN21` (stereo unspecified), the Activity in the experiment on Aphis craccivora [1] came to 100%. In the experiment on Aphis craccivora [2], this compound displayed an LC50 of 86.4 µg/mL (≈ 227 µM).
Consider `CCC1CC(OC(C)C)N2CCN(Cc3ccc(Cl)nc3)C2=C1[N+](=O)[O-]` (stereo unspecified), for which the Activity in the experiment on Aphis craccivora [1] came out at 100%. In the experiment with Aphis craccivora [2], the LC50 worked out at 88.9 µg/mL (≈ 233 µM).
In the case of `CC1CC(OCc2ccccc2)N2CCN(Cc3ccc(Cl)nc3)C2=C1[N+](=O)[O-]` (stereo unspecified), the Activity with Aphis craccivora [1] worked out at 94%.
With `CCC1CC(OC)N2CCN(Cc3ccc(Cl)nc3)C2=C1[N+](=O)[O-]` (stereo unspecified), the Activity in the experiment with Aphis craccivora [1] turned out to be 90%. The results for the LC50 in the experiment on Nilaparvata lugens [3] and with Nilaparvata lugens [4] were 1.07 µg/mL (≈ 3.03 µM) and 8.87 µg/mL (≈ 25.1 µM), respectively.
`CC1CC(OC2CCCCC2)N2CCN(Cc3ccc(Cl)nc3)C2=C1[N+](=O)[O-]` (stereo unspecified): the Activity in the experiment on Aphis craccivora [1] worked out at 0%.
Same read-out and setting: next, `COC1CC(c2ccccc2)C([N+](=O)[O-])=C2N(Cc3ccc(Cl)nc3)CCN21` (stereo unspecified): 50%.
In the case of `CCOC1CC(c2ccccc2)C([N+](=O)[O-])=C2N(Cc3ccc(Cl)nc3)CCN21` (stereo unspecified), the Activity in the experiment on Aphis craccivora [1] turned out to be 89%.
In the case of `CC1(O)CCC([N+](=O)[O-])=C2N(Cc3ccc(Cl)nc3)CCN21` (stereo unspecified), the Activity in the experiment with Aphis craccivora [1] came out at 90%.
The same measure, in the same setting: next, `CCCC1CC(OC)N2CCN(Cc3ccc(Cl)nc3)C2=C1[N+](=O)[O-]` (stereo unspecified): 89%; `CCCOC1CC(CCC)C([N+](=O)[O-])=C2N(Cc3ccc(Cl)nc3)CCN21` (stereo unspecified): 82%; `CCCOC1CC(c2ccccc2)C([N+](=O)[O-])=C2N(Cc3ccc(Cl)nc3)CCN21` (stereo unspecified): 45%.
On the same count and under the same terms, next, `CC(C)OC1CC(c2ccccc2)C([N+](=O)[O-])=C2N(Cc3ccc(Cl)nc3)CCN21` (stereo unspecified): 0%; `CCC1C([N+](=O)[O-])=C2N(Cc3ccc(Cl)nc3)CCN2C(O)C1C` (stereo unspecified): 0%.
With `CCCC1CC(O)N2CCN(Cc3ccc(Cl)nc3)C2=C1[N+](=O)[O-]` (stereo unspecified), in the experiment with Aphis craccivora [1], the Activity is 25%.
Take `O=[N+]([O-])C1=C2N(Cc3ccc(Cl)nc3)CCN2C(O)CC1c1ccc([N+](=O)[O-])cc1` (stereo unspecified): in the experiment with Aphis craccivora [1], the Activity came out at 0%.
Consider `CC(C)OC1CC(C)C([N+](=O)[O-])=C2N(Cc3ccc(Cl)nc3)CCN21` (stereo unspecified), for which, in the experiment with Aphis craccivora [1], the Activity is on record as 100%. The LC50 in the experiment on Aphis craccivora [2] was 96.2 µg/mL (≈ 262 µM); in the experiment with Nilaparvata lugens [3], 5.57 µg/mL (≈ 15.2 µM); with Nilaparvata lugens [4] it was 6.33 µg/mL (≈ 17.3 µM).
Regarding `COC1CC(C)C([N+](=O)[O-])=C2N(Cc3ccc(Cl)nc3)CCN21` (stereo unspecified), the Activity in the experiment on Aphis craccivora [1] came to 100%. Further, the 50% lethal concentration (LC50) with Aphis craccivora [2] came to 50 µg/mL (≈ 148 µM).
`CCCCOC1CC(C)C([N+](=O)[O-])=C2N(Cc3ccc(Cl)nc3)CCN21` (stereo unspecified): in the experiment on Aphis craccivora [1], the Activity amounted to 58.4%.
Turning to `CC(C)C1CC(O)N2CCN(Cc3ccc(Cl)nc3)C2=C1[N+](=O)[O-]` (stereo unspecified), in the experiment with Aphis craccivora [1], the Activity is listed as 0%.
On the same count and under the same terms, next, `O=[N+]([O-])C1=C2N(Cc3ccc(Cl)nc3)CCN2C(O)CC1c1ccccc1` (stereo unspecified): 30%.
The same measure, in the same setting: next, `CCCCC1CC(O)N2CCN(Cc3ccc(Cl)nc3)C2=C1[N+](=O)[O-]` (stereo unspecified): 85%; `C=CCOC1CC(C)C([N+](=O)[O-])=C2N(Cc3ccc(Cl)nc3)CCN21` (stereo unspecified): 100%.
With `CC1CC(O)N2CCN(Cc3ccc(Cl)nc3)C2=C1[N+](=O)[O-]` (stereo unspecified), the Activity in the experiment with Aphis craccivora [1] was found to be 100%. Also, the LC50 with Aphis craccivora [2] was 31.5 µg/mL (≈ 97 µM); in the experiment with Nilaparvata lugens [3], 20.7 µg/mL (≈ 63.8 µM); with Nilaparvata lugens [4], 7.36 µg/mL (≈ 22.7 µM).
Turning to `CCOC1CC(CC)C([N+](=O)[O-])=C2N(Cc3ccc(Cl)nc3)CCN21` (stereo unspecified), in the experiment on Aphis craccivora [1], the Activity came out at 100%. This compound also came in with a median lethal concentration (LC50) with Aphis craccivora [2] of 48.9 µg/mL (≈ 133 µM).
`CC1CC(OCCO)N2CCN(Cc3ccc(Cl)nc3)C2=C1[N+](=O)[O-]` (stereo unspecified): the Activity with Aphis craccivora [1] stood at 0%.
Turning to `CCCC1CC(OCC)N2CCN(Cc3ccc(Cl)nc3)C2=C1[N+](=O)[O-]` (stereo unspecified), the Activity in the experiment with Aphis craccivora [1] is 95%.
As for `CC1CC([N+](=O)[O-])=C2N(Cc3ccc(Cl)nc3)CCN2C1O` (stereo unspecified), the Activity in the experiment with Aphis craccivora [1] is reported as 70%.
On the same count and under the same terms, next, `CC(C)OC1C(C)CC([N+](=O)[O-])=C2N(Cc3ccc(Cl)nc3)CCN21` (stereo unspecified): 67%.
As for `CCOC1CC(C)C([N+](=O)[O-])=C2N(Cc3ccc(Cl)nc3)CCN21` (stereo unspecified), the Activity with Aphis craccivora [1] was 100%. Further, the LC50 in the experiment with Aphis craccivora [2] was found to be 65.4 µg/mL (≈ 185 µM).
With `CC1CC(OCCCl)N2CCN(Cc3ccc(Cl)nc3)C2=C1[N+](=O)[O-]` (stereo unspecified), the Activity in the experiment with Aphis craccivora [1] is on record as 100%. The 50% lethal concentration (LC50) in the experiment with Aphis craccivora [2] was found to be 74.7 µg/mL (≈ 193 µM).
In the case of `CC(C)COC1CC(C)C([N+](=O)[O-])=C2N(Cc3ccc(Cl)nc3)CCN21` (stereo unspecified), the Activity with Aphis craccivora [1] is 0%.
With `CCC1CC(O)N2CCN(Cc3ccc(Cl)nc3)C2=C1[N+](=O)[O-]` (stereo unspecified), in the experiment with Aphis craccivora [1], the Activity is 100%. In addition, the LC50 in the experiment on Aphis craccivora [2] was 61 µg/mL (≈ 180 µM).
Take `O=[N+]([O-])/N=C1\NCCN1Cc1ccc(Cl)nc1` [IMIDACLOPRID]: in the experiment with Aphis craccivora [1], the Activity stood at 100%. Besides, the LC50 was 7.9 µg/mL (≈ 30.9 µM) in the experiment with Aphis craccivora [2], 0.14 µg/mL (≈ 0.548 µM) in the experiment with Nilaparvata lugens [3] and 19.7 µg/mL (≈ 77.2 µM) with Nilaparvata lugens [4].
Taken in the same sequence, the figures for `CCCOC1CC(C)C([N+](=O)[O-])=C2N(Cc3ccc(Cl)nc3)CCN21` (stereo unspecified) [PAICHONGDING] were 100%, 33.7 µg/mL (≈ 91.8 µM), 7.35 µg/mL (≈ 20 µM) and 7.2 µg/mL (≈ 19.6 µM).

Values taken from ChEMBL document CHEMBL1141000, “cis-Nitromethylene neonicotinoids as new nicotinic family: synthesis, structural diversity, and insecticidal evaluation of hexahydroimidazo[1,2-alpha]pyridine” (2008).
